ChEMBL document CHEMBL3745596, “Chlorophenoxy aminoalkyl derivatives as histamine H(3)R ligands and antiseizure agents” (Bioorg Med Chem, 2016)
Calls of active or inactive are those of the source.

Tests used:
[1] = Antiproliferative activity against human IMR32 cells assessed as cell viability after 48 hrs by formazan EZ4U dye based assay; conditions: IMR-32, 48 h
Summary of the method: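 HEK-293 (1.5 × 10⁴/well) or IMR-32 (2 × 10⁴/well) cells in DMEM with 10% FBS, 37 °C, 5% CO₂, grown 24 h to about 60% confluence; compounds 0.01–250 µM final, DMSO at most 1%, 48 h.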

[2] = tested on: Liver microsome; assay: Drug metabolism in human liver microsomes after 2 hrs by UPLC-MS/MS analysis; format: ADME
Summary of the method: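 Pooled adult male and female human liver microsomes 1 mg/mL in 0.1 M Tris–HCl pH 7.4 with NADPH regeneration system; started after 5 min preincubation at 37 °C, incubated 2 h at 37 °C, stopped with cold methanol, centrifuged, supernatant analysed by UPLC with ESI tandem quadrupole MS.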

[3] = target: Cytochrome P450 3A4 (Homo sapiens, UniProt P08684); assay: Inhibition of CYP3A4 (unknown origin) up to 10 uM; format: ADME
Cytochrome P450 3A4, sequence (P08684 whole entry): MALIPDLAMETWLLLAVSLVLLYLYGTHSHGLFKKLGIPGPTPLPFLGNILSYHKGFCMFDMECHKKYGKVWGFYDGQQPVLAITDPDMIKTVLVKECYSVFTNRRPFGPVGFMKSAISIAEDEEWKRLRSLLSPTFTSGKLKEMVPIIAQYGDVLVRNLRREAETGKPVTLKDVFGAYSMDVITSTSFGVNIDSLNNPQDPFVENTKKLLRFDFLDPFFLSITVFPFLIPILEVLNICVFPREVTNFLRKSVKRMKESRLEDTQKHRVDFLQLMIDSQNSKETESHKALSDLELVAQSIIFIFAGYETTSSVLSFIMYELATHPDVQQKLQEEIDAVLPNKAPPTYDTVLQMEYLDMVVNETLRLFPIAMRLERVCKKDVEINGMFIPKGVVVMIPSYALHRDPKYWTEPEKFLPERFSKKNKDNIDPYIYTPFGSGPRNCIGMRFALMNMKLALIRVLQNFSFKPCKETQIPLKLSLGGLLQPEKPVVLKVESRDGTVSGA

[4] = target: T1, Histamine H3 receptor (Homo sapiens, UniProt Q9Y5N1); assay: Displacement of [3H]-Nalpha-methylhistamine from human recombinant histamine H3 receptor expressed in HEK293 cells after 90 mins; format: cell-based
T1 sequence (Q9Y5N1 whole entry): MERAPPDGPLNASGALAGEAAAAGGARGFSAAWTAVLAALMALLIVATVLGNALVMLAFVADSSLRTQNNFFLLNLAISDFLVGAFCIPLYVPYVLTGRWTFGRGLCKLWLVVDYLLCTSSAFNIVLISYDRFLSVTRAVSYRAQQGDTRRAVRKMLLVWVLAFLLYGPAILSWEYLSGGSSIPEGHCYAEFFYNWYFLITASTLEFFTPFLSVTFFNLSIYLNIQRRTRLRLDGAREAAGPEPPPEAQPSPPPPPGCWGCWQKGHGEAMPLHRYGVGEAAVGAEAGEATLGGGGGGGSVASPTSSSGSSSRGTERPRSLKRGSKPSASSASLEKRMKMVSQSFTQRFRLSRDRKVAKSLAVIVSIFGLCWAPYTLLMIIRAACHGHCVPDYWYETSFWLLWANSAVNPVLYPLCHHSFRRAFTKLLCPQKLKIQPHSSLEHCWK

[5] = target: T1, Histamine H3 receptor; assay: Antagonist activity at human recombinant histamine H3 receptor expressed in HEK293 cells assessed as inhibition of forskolin/(R)(-)-alpha-methylhistamine-induced cAMP accumulation after 1 hr by TR-FRET immunoassay; format: functional, cell-based
Summary of the method: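 HEK293 cells stably expressing hH3R, stimulated 30 min at room temperature with (R)(-)-α-methylhistamine (15 nM), forskolin and antagonist (0.1 nM–10 µM range) added together. cAMP read by TR-FRET (Eu-cAMP tracer, ULight anti-cAMP antibody, 1 h), converted via cAMP standard curve to % maximal response. Sigmoidal dose–response fit; mean of three experiments, each in triplicate.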

[6] = tested on: Mus musculus; assay: Anticonvulsant activity in CF1 albino mouse assessed as protection against maximal electroshock-induced seizure at 3 mg/kg, ip after 0.5 hrs; format: functional, organism-based
Summary of the method: (§1)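 Male CF-1 mice dosed ip as suspension in 0.5% methylcellulose. Corneal electrodes deliver 60 Hz alternating current, 50 mA for […], after a drop of 0.5% tetracaine HCl in 0.9% NaCl per eye. Protection means abolition of hindlimb tonic extension; scored as protected/tested, or ED50 with 95% confidence interval.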

[7] = tested on: Mus musculus; assay: Anticonvulsant activity in CF1 albino mouse assessed as protection against maximal electroshock-induced seizure at 10 mg/kg, ip after 0.5 hrs; format: functional, organism-based; summary of the method: as §1
[8] = tested on: Mus musculus; assay: Anticonvulsant activity in CF1 albino mouse assessed as protection against maximal electroshock-induced seizure at 30 mg/kg, ip after 0.5 hrs; format: functional, organism-based; summary of the method: as §1
[9] = tested on: Mus musculus; assay: Anticonvulsant activity in CF1 albino mouse assessed as protection against maximal electroshock-induced seizure at 30 mg/kg, ip after 4 hrs; format: functional, organism-based; summary of the method: as §1
[10] = tested on: Mus musculus; assay: Anticonvulsant activity in CF1 albino mouse assessed as protection against subcutaneous pentetrazole-induced seizure at 30 mg/kg, ip after 0.5 hrs; format: functional, organism-based
Summary of the method: (§2)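 Male CF-1 mice, ip in 0.5% methylcellulose; pentetrazole at CD97 (85 mg/kg) injected subcutaneously in a loose fold of neck skin. Observed 30 min; absence of even a threshold seizure (single clonic spasm lasting at least 5 s) counted as protection. Scored protected/tested, or ED50.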

[11] = tested on: Mus musculus; assay: Anticonvulsant activity in CF1 albino mouse assessed as protection against subcutaneous pentetrazole-induced seizure at 30 mg/kg, ip after 4 hrs; format: functional, organism-based; summary of the method: as §2
[12] = tested on: Mus musculus; assay: Anticonvulsant activity in CF1 albino mouse assessed as protection against subcutaneous pentetrazole-induced seizure at 100 mg/kg, ip after 0.5 hrs; format: functional, organism-based; summary of the method: as §2
[13] = tested on: Mus musculus; assay: Anticonvulsant activity in CF1 albino mouse assessed as protection against subcutaneous pentetrazole-induced seizure at 100 mg/kg, ip after 4 hrs; format: functional, organism-based; summary of the method: as §2
[14] = tested on: Mus musculus; assay: Neurotoxicity in CF1 albino mouse at 3 mg/kg, ip after 0.5 hrs by rotarod test; format: toxicity, organism-based; conditions: in vivo
Summary of the method: (§3)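 Rotarod neurotoxicity in male albino CF-1 mice dosed ip with compound suspended in 0.5% methylcellulose. Animal placed on a 1 inch diameter knurled plastic rod rotating at 6 rpm. Neurotoxicity scored when the animal falls off three times within 1 min. Readout is number of animals toxic/number tested at the stated time after dosing. TD50 with 95% confidence interval from the quantitative study.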

[15] = tested on: Mus musculus; assay: Neurotoxicity in CF1 albino mouse at 10 mg/kg, ip after 0.5 hrs by rotarod test; format: toxicity, organism-based; conditions: in vivo
Summary of the method: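 Rotarod neurotoxicity in male CF-1 mice dosed ip as 0.5% methylcellulose suspension: mouse placed on 1 inch knurled rod rotating at 6 rpm; toxicity when the animal falls off three times within 1 min, with other signs noted. Scored as toxic/tested at 0.5 h and 4 h.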

[16] = tested on: Mus musculus; assay: Neurotoxicity in CF1 albino mouse at 30 mg/kg, ip after 0.5 hrs by rotarod test; format: toxicity, organism-based; conditions: in vivo; summary of the method: as §3
[17] = tested on: Mus musculus; assay: Neurotoxicity in CF1 albino mouse at 30 mg/kg, ip after 4 hrs by rotarod test; format: toxicity, organism-based; conditions: in vivo; summary of the method: as §3
[18] = tested on: Mus musculus; assay: Neurotoxicity in CF1 albino mouse assessed as unable to grasp rotarod and death at 100 mg/kg, ip after 0.5 hrs by rotarod test; format: toxicity, organism-based; conditions: in vivo
Summary of the method: (§4)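 Male albino CF-1 mice dosed ip with compound suspended in 0.5% methylcellulose, then placed on a 1-inch knurled plastic rod turning at 6 rpm. A fall three times within 1 min counted as neurotoxicity. Observations were made at 0.5 h and 4 h after dosing. Result given as animals showing toxicity per animals tested, with the kind of toxicity recorded.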

[19] = tested on: Mus musculus; assay: Neurotoxicity in CF1 albino mouse at 100 mg/kg, ip after 4 hrs by rotarod test; format: toxicity, organism-based; conditions: in vivo; summary of the method: as §3
[20] = tested on: Mus musculus; assay: Neurotoxicity in CF1 albino mouse assessed as death at 300 mg/kg, ip after 0.5 hrs by rotarod test; format: toxicity, organism-based; conditions: in vivo; summary of the method: as §4
[21] = tested on: Mus musculus; assay: Neurotoxicity in CF1 albino mouse at 300 mg/kg, ip after 4 hrs by rotarod test; format: toxicity, organism-based; conditions: in vivo; summary of the method: as §3
[22] = tested on: Rattus norvegicus; assay: Anticonvulsant activity in Sprague-Dawley rat assessed as protection against maximal electroshock-induced seizure at 30 mg/kg, po; format: functional
[23] = tested on: Rattus norvegicus; assay: Anticonvulsant activity in Sprague-Dawley rat assessed as protection against pilocarpine-induced convulsive status epilepticus at 65 mg/kg, ip; format: functional, organism-based
Summary of the method: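 Male Sprague Dawley rats (150–180 g) dosed ip, pilocarpine 50 mg/kg ip given; compound dosed immediately at first behavioral Stage 3 seizure or 30 min later. Number protected from Racine Stage 3 or greater seizures recorded.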

[24] = tested on: Mus musculus; assay: Anticonvulsant activity in CF1 albino mouse assessed as protection against maximal electroshock-induced seizure at 100 mg/kg, ip after 0.5 hrs; format: functional, organism-based; summary of the method: as §1
[25] = tested on: Mus musculus; assay: Anticonvulsant activity in CF1 albino mouse assessed as protection against maximal electroshock-induced seizure at 100 mg/kg, ip after 4 hrs; format: functional, organism-based; summary of the method: as §1
[26] = tested on: Mus musculus; assay: Neurotoxicity in CF1 albino mouse assessed as death at 300 mg/kg, ip after 4 hrs by rotarod test; format: toxicity, organism-based; conditions: in vivo; summary of the method: as §4
[27] = Neuroprotective activity in hippocampal slice (unknown origin) assessed as protection against kainic acid-induced cell death using propidium iodide staining; format: functional; conditions: Hippocampus
Summary of the method: (§5)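 Organotypic hippocampal slice cultures exposed to NMDA or kainic acid alone or with compound; propidium iodide in all wells; PI fluorescence intensity of slices, proportional to cell death, compared with excitotoxin-only slices; qualitative.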

[28] = Neuroprotective activity in hippocampal slice (unknown origin) assessed as protection against NMDA-induced cell death using propidium iodide staining; format: functional; conditions: Hippocampus; summary of the method: as §5
[29] = tested on: Mus musculus; assay: Neurotoxicity in CF1 albino mouse assessed as death at 100 mg/kg, ip after 0.5 hrs by rotarod test; format: toxicity, organism-based; conditions: in vivo; summary of the method: as §4
[30] = tested on: Mus musculus; assay: Anticonvulsant activity in CF1 albino mouse assessed as protection against 6 Hz-psychomotor-induced seizure at 30 mg/kg, ip after 0.25 to 4 hrs; format: functional, organism-based
Summary of the method: (§6)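 Male CF-1 mice, ip suspension in 0.5% methylcellulose. Corneal stimulation 0.2 ms monopolar rectangular pulses at 6 Hz, 32 mA for 3 s via constant-current device; mice without minimal clonic phase seizure counted protected. Groups of four; read at 0.25, 0.5, 1, 2, 4 h; result as protected/tested.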

[31] = tested on: Mus musculus; assay: Neurotoxicity in CF1 albino mouse at 30 mg/kg, ip after 0.25 to 4 hrs by rotarod test; format: toxicity, organism-based; conditions: in vivo; summary of the method: as §3
[32] = tested on: Mus musculus; assay: Anticonvulsant activity in CF1 albino mouse assessed as protection against 6 Hz-psychomotor-induced seizure at 60 mg/kg, ip after 4 hrs; format: functional, organism-based; summary of the method: as §6
[33] = tested on: Mus musculus; assay: Neurotoxicity in CF1 albino mouse at 60 mg/kg, ip after 1 to 4 hrs by rotarod test; format: toxicity, organism-based; conditions: in vivo; summary of the method: as §3

Q: With `CC1CCCN(CCCCCOc2ccc(Cl)cc2)C1.O=C(O)C(=O)O` (stereo not drawn) as the compound, how does the IC50 [1] read?
A: 89 µM

Q: What about the Drug metabolism [2] of the same compound?
A: metabolite_detected

Q: And the “inhibition (INH)” value [3]?
A: Not Active

Q: What about the Ki [4] of the same compound?
A: 0.133 µM

Q: What about the EC50 [5] of the same compound?
A: 0.072 µM

Q: What about the Activity [6] of the same compound?
A: inactive

Q: And the Activity [7]?
A: inactive

Q: What about the Activity [8] of the same compound?
A: Active

Q: What about the Activity [9] of the same compound?
A: inactive

Q: What about the Activity [10] of the same compound?
A: inactive

Q: And the Activity [11]?
A: inactive

Q: What about the Activity [12] of the same compound?
A: inactive

Q: And the Activity [13]?
A: inactive

Q: And the Activity [14]?
A: Non-toxic

Q: What about the Activity [15] of the same compound?
A: Non-toxic

Q: And the Activity [16]?
A: Non-toxic

Q: What about the Activity [17] of the same compound?
A: Non-toxic

Q: And the Activity [18]?
A: Toxic

Q: And the Activity [19]?
A: Non-toxic

Q: And the Activity [20]?
A: Toxic

Q: What about the Activity [21] of the same compound?
A: Non-toxic

Q: What about the Activity [22] of the same compound?
A: 25%

Q: Which results are given for `Clc1cccc(OCCCCCCCN2CCCCC2)c1.O=C(O)C(=O)O`?
A: Activity [23]: Active; Ki [4]: 0.333 µM; Activity [8]: inactive; Activity [9]: inactive; Activity [24]: inactive; Activity [25]: inactive; Activity [10]: inactive; Activity [11]: inactive; Activity [12]: inactive; Activity [13]: inactive; Activity [16]: Non-toxic; Activity [17]: Non-toxic; Activity [19]: Non-toxic; Activity [20]: Toxic; Activity [26]: Non-toxic

Q: Which Activity [23] does the source give for `Clc1ccc(OCCCCCCN2CCCCC2)cc1.O=C(O)C(=O)O` here?
A: Active

Q: And the Activity [27]?
A: inactive

Q: What about the Activity [28] of the same compound?
A: inactive

Q: And the Ki [4]?
A: 0.265 µM

Q: And the Activity [6]?
A: inactive

Q: And the Activity [7]?
A: inactive

Q: And the Activity [8]?
A: Active

Q: And the Activity [9]?
A: inactive

Q: What about the Activity [10] of the same compound?
A: inactive

Q: What about the Activity [11] of the same compound?
A: inactive

Q: And the Activity [14]?
A: Non-toxic

Q: What about the Activity [15] of the same compound?
A: Non-toxic

Q: And the Activity [17]?
A: Non-toxic

Q: And the Activity [19]?
A: Non-toxic

Q: And the Activity [20]?
A: Toxic

Q: And the Activity [21]?
A: Non-toxic

Q: And the Activity [29]?
A: Toxic

Q: And the Activity [30]?
A: inactive

Q: What about the Activity [31] of the same compound?
A: Non-toxic

Q: And the Activity [32]?
A: inactive

Q: What about the Activity [33] of the same compound?
A: Non-toxic
